High-throughput results from PubChem BioAssay.
The list is not random: actives were taken first. Their share in the collection is about 5.8%.
T cruzi growth-1: T. cruzi proliferation inhibition; T. cruzi beta-gal in NIH3T3, GalScreen luminescence, 90 h; inhibition, % at 8.34 µM; actives 5.9% (n = 77,000); AID 624255;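 active = mean inhibition above about 93%, with at least 55% of replicates each passing it, limit read from the data, passing the limit was not always enough; inconclusive = only one of those two conditions holds; inactive = neither condition holds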
GASC1 inh: inhibitors of human demethylase GASC-1 KDM4C; Q9H3R0; GST-KDM4C 2-372, H3K9me3 peptide, LANCE TR-FRET; inhibition, % at 12.5 µM; actives 0.15% (n = 96,000); AID 720574;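 active = mean replicate inhibition above about 25%, with at least 55% of replicates also reaching it, limit read from the data, passing the limit was not always enough; inconclusive = only one of those two conditions met; inactive = neither condition met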
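material = GST-tagged GASC-1 (JMJD2C) catalytic fragment, aa 2-372 | amount = enzyme final amount 10 nM | medium = HEPES buffer, pH 7.5, plus ascorbate | also added = H3K9me3 peptide substrate, Fe(II), 2-oxoglutarate | dosing = single dose | times = 30 min demethylation and 1 h detection at room temperature | detection = LANCE TR-FRET | read-out basis = Fall in 671/618 emission ratio as inhibition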
IDH1 R132H inh: inhibitors of human IDH1 R132H; actives 0.18% (n = 70,000); O75874; IDH1 R132H reductase, diaphorase/resazurin fluorescence, 60 min; inhibition, % at 10 µM; in the data active = inhibition above about 34%; inconclusive = no clear call, values can overlap the other calls; inactive = below about 11%;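 note: 0% = DMSO and 100% = no enzyme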
Target sequence (O75874 whole entry R132H): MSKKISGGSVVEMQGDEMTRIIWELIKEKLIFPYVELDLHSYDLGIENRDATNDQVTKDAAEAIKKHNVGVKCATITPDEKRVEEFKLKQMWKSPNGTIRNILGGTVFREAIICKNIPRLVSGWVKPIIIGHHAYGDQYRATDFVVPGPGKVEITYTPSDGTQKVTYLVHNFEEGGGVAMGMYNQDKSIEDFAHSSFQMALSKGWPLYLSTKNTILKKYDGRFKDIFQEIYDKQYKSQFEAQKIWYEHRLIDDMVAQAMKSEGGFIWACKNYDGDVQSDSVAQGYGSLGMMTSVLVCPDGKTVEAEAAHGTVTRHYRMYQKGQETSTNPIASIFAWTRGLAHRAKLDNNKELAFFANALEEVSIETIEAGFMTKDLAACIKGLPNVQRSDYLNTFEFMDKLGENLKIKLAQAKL
Pf Dd2 growth: P. falciparum Dd2 growth inhibition. SYBR Green, 72 h; hits give low values. activity change, % at 10 µM. actives 2.3% (n = 94,000). AID 1159554; in the data active = activity change below about -80%; inconclusive = no clear call, values can overlap the other calls
T cruzi growth-2: blocks T. cruzi growth in NIH3T3 host cells; actives 72% (n = 5,600); shares compounds with T cruzi growth-1; inhibition, % at 8.35 µM; T. cruzi beta-gal in NIH3T3, GalScreen luminescence, 90 h;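 active = mean replicate inhibition above about 95% and at least 55% of replicates individually reaching it, limit read from the data; inconclusive = only one of the two criteria is met; inactive = neither criterion is met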
T cruzi growth-3: Trypanosoma cruzi proliferation inhibition | shares compounds with T cruzi growth-1 | T. cruzi beta-gal in NIH3T3, GalScreen luminescence, 90 h | inhibition, % at 2.09 µM | actives 21% (n = 5,600);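 active = mean inhibition above about 95%, with at least 55% of replicates also reaching it, limit read from the data; inconclusive = meets just one of the two conditions; inactive = meets neither condition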;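 note: plate controls were neutral control median for no effect and positive control median for full effect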
3T3 cytotox: cytotoxicity in mouse NIH/3T3 fibroblasts. shares compounds with T cruzi growth-1. NIH/3T3 viability, CellTiter-Glo ATP luminescence, 90 h. cytotoxicity (signal decrease), % at 8.35 µM. actives 14% (n = 5,600);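 active = mean signal decrease across replicates above about 35% based on untreated-well scatter, with enough replicates individually passing, limit read from the data; inconclusive = no rule stated though some were filed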;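 note: 0% = median of neutral control wells and 100% = median of positive control wells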
3T3 cytotox 2: cytotoxicity in mouse NIH/3T3 fibroblasts | shares compounds with T cruzi growth-1 | NIH/3T3 viability, CellTiter-Glo ATP luminescence, 90 h | inhibition, % at 24.9 µM | actives 56% (n = 5,600);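 active = mean loss of cell viability signal at or above a set limit, and enough replicates individually reaching it; inconclusive = meets only the mean limit or only the replicate share; inactive = meets neither condition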;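 note: 0% = median of neutral control wells and 100% = median of positive control wells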
* = called active by the depositor; ? = inconclusive; nt = no result shown.

SMILES | T cruzi growth-1 | GASC1 inh | IDH1 R132H inh | Pf Dd2 growth | T cruzi growth-2 | T cruzi growth-3 | 3T3 cytotox | 3T3 cytotox 2
COc1ccc(S(=O)(=O)N(C)C[C@H]2OCCCC[C@H](C)Oc3ccc(NS(=O)(=O)c4ccc(C)cc4)cc3C(=O)N([C@H](C)CO)C[C@@H]2C)cc1 | ? | -1 | -1 | -47 | 110* | 66 | 1 | -31
O=C(Cc1ccccn1)N[C@@H]1CC[C@H](CCNC(=O)c2cc(Cl)cc(Cl)c2)O[C@@H]1CO | -3 | 1 | 0 | -2 | nt | nt | nt | nt
O=C(Nc1cccc(F)c1)N1CCCCN2[C@H](CO)[C@H](c3ccc(C#Cc4cccnc4)cc3)[C@H]2C1 | 96* | -1 | nt | -54 | 108* | 48 | 22 | 103*
O=C(Nc1ccccc1)[C@@H]1[C@@H](CO)[C@@H]2Cn3c(cccc3=O)[C@H]1N2Cc1ccncc1 | 100* | 1 | nt | 2 | ? | 13 | -1 | 4
O=S(=O)(c1cccs1)N1CCCCN2[C@H](CO)[C@H](c3ccc(C4=CCCCC4)cc3)[C@@H]2C1 | 118* | nt | nt | -1 | 101* | 94 | 23 | 51*
COc1ccc(S(=O)(=O)N(C)C[C@@H]2Oc3cc(C#CC4CCCCC4)ccc3S(=O)(=O)N([C@H](C)CO)C[C@@H]2C)cc1 | 79 | 0 | nt | -76 | nt | nt | nt | nt
C[C@H]1CN([C@@H](C)CO)S(=O)(=O)c2ccc(-c3ccc(C(=O)N(C)C)cc3)cc2O[C@@H]1CN(C)C(=O)C1CCCCC1 | 68 | -3 | -2 | -45 | nt | nt | nt | nt
CC(C)CC#Cc1cnc2c(c1)C(=O)N([C@H](C)CO)C[C@H](C)[C@H](CN(C)Cc1cccc(F)c1)O2 | ? | -1 | -1 | -54 | 107* | 34 | -6 | 14
CCCC#Cc1ccc([C@H]2[C@H]3CN(Cc4ccncc4)CCCCN3[C@H]2CO)cc1 | 95* | -1 | nt | -25 | 105* | 56 | 42* | 81*
C[C@@H]1CN([C@@H](C)CO)C(=O)c2cc(C3=CCCCC3)cnc2O[C@H]1CN(C)Cc1cccc(F)c1 | 115* | -3 | -1 | -15 | 105* | 26 | 14 | 105*
CC(C)CC#Cc1ccc2c(c1)O[C@H](CN(C)C(=O)c1cccc(F)c1)[C@H](C)CN([C@H](C)CO)S2(=O)=O | 126* | 0 | -4 | -47 | 104* | 108* | 29 | 104*
C[C@@H]1CCCCO[C@@H](CN(C)S(=O)(=O)c2ccc(Cl)cc2)[C@H](C)CN([C@@H](C)CO)C(=O)c2cc(NC(=O)Nc3ccc4c(c3)OCO4)ccc2O1 | 103* | 0 | 2 | -65 | 110* | 80 | -2 | -11
C[C@H]1CN([C@@H](C)CO)S(=O)(=O)c2ccc(C#Cc3cccc(F)c3)cc2O[C@H]1CN(C)S(=O)(=O)c1ccccc1F | 111* | 0 | 0 | -10 | 106* | 72 | 22 | ?
O=S(=O)(c1ccc(F)cc1)N1CCCCN2[C@H](C1)[C@H](c1ccc(-c3ccccc3)cc1)[C@@H]2CO | 64 | 0 | nt | -23 | nt | nt | nt | nt
COc1cccc(-c2ccc3c(c2)[C@H]2[C@H](CCN2S(=O)(=O)c2ccccc2OC)[C@H](CO)N3)c1 | ? | 1 | nt | -42 | 102* | 91 | -9 | -36
COc1cc([N+](=O)[O-])ccc1NC(=S)NCCn1cc(Br)cn1 | nt | nt | -1 | nt | nt | nt | nt | nt
Cc1noc(C)c1S(=O)(=O)Nc1ccc2c(c1)C(=O)N([C@H](C)CO)C[C@@H](C)[C@H](CN(C)C(=O)Nc1cccc3ccccc13)OCCCC[C@@H](C)O2 | 83 | -4 | nt | -26 | nt | nt | nt | nt
